Data as given in ChEMBL document CHEMBL2424622, “Development of amino-pyrimidine inhibitors of c-Jun N-terminal kinase (JNK): kinase profiling guided optimization of a 1,2,3-benzotriazole lead” (Bioorg Med Chem Lett, 2013).

Tests used:
[1] = target: Mitogen-activated protein kinase 6 (Homo sapiens, UniProt Q16659); assay: Competitive binding affinity to ERK3 (unknown origin) at 10 uM in presence of ATP relative to control
[2] = target: T1, Dual specificity mitogen-activated protein kinase kinase 6 (Homo sapiens) (UniProt P52564); assay: Competitive binding affinity to MEK6 (unknown origin) at 10 uM in presence of ATP relative to control
T1 sequence (whole entry): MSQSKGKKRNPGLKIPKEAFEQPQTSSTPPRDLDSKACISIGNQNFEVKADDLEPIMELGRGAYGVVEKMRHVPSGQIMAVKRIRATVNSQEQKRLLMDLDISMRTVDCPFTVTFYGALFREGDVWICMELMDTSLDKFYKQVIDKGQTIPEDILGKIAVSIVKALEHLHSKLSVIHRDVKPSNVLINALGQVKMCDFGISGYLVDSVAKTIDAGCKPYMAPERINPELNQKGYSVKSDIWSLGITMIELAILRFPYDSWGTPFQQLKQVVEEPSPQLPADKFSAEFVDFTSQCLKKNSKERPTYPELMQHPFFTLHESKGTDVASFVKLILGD

[3] = target: Casein kinase I isoform delta (Homo sapiens) (UniProt P48730); assay: Competitive binding affinity to CSNK1D (unknown origin) at 10 uM in presence of ATP relative to control
[4] = target: Serine/threonine-protein kinase N2 (Homo sapiens) (UniProt Q16513); assay: Competitive binding affinity to PKN2 (unknown origin) at 10 uM in presence of ATP relative to control
Outline: (§1)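 In vitro ATP-site competition binding assay across a diverse panel of 128 kinases, with compound tested at a single concentration. Kinase selectivity scores (S15) were calculated from the panel profiles.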

[5] = target: T2, Serine/threonine-protein kinase LATS1 (Homo sapiens) (UniProt O95835); assay: Competitive binding affinity to LATS1 (unknown origin) at 10 uM in presence of ATP relative to control
T2 sequence (whole entry): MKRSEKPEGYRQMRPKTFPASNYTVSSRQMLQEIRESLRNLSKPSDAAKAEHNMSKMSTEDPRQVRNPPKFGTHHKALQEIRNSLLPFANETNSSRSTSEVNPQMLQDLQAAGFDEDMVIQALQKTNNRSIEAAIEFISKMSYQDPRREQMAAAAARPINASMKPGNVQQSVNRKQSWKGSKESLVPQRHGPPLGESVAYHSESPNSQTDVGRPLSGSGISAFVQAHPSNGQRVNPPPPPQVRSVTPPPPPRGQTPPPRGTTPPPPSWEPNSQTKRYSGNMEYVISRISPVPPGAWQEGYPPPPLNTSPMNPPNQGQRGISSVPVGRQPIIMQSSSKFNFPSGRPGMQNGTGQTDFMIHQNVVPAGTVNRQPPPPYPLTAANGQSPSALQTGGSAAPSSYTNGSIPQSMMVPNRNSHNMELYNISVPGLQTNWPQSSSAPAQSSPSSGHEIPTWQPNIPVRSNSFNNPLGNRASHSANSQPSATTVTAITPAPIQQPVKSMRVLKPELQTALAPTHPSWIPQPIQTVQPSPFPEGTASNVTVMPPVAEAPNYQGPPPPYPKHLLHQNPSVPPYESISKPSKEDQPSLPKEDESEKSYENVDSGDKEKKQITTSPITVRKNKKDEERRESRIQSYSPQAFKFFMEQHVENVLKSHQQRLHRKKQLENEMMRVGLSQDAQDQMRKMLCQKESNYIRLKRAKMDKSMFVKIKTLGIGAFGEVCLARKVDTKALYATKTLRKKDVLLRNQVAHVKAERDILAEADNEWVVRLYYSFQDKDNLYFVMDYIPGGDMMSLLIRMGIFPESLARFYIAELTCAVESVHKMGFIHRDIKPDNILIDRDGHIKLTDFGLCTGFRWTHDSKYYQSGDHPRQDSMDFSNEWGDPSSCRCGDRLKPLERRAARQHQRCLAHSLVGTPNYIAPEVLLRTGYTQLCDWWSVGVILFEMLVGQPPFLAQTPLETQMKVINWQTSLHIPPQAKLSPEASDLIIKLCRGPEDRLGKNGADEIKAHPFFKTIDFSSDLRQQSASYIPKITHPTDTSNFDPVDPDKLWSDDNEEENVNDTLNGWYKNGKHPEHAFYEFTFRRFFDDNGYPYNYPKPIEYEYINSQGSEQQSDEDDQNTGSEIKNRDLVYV

[6] = target: Fibroblast growth factor receptor 4 (Homo sapiens) (UniProt P22455); assay: Competitive binding affinity to FGFR4 (unknown origin) at 10 uM in presence of ATP relative to control
Outline: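 In vitro ATP-site competition binding assay, part of profiling against a diverse panel of 128 kinases. Each compound was tested at a single concentration of 10 µM. Kinome selectivity was summarized as S15 selectivity scores.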

[7] = target: ALK tyrosine kinase receptor (Homo sapiens) (UniProt Q9UM73); assay: Competitive binding affinity to ALK (unknown origin) at 10 uM in presence of ATP relative to control
[8] = target: T3, TGF-beta receptor type-1 (Homo sapiens) (UniProt P36897); assay: Competitive binding affinity to TGFBR1 (unknown origin) at 10 uM in presence of ATP relative to control
T3 sequence (whole entry): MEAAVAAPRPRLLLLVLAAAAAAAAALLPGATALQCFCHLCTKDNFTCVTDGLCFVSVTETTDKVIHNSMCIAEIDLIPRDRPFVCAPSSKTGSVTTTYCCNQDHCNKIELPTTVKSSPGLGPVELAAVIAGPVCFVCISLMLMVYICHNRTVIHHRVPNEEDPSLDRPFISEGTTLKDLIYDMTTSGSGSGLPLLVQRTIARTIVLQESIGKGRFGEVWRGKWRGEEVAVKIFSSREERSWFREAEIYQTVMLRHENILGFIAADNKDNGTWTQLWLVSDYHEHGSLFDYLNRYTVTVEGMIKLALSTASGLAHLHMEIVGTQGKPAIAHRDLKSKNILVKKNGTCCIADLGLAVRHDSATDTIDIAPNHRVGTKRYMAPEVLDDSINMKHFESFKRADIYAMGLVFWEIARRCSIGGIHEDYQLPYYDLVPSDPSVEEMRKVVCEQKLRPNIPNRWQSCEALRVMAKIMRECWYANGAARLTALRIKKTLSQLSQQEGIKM

[9] = target: cAMP-dependent protein kinase catalytic subunit beta (Homo sapiens) (UniProt P22694); assay: Competitive binding affinity to PKAC-beta (unknown origin) at 10 uM in presence of ATP relative to control; outline: as §1

Sequence of Fibroblast growth factor receptor 4 (Homo sapiens) (P22455 22-802 limits assumed): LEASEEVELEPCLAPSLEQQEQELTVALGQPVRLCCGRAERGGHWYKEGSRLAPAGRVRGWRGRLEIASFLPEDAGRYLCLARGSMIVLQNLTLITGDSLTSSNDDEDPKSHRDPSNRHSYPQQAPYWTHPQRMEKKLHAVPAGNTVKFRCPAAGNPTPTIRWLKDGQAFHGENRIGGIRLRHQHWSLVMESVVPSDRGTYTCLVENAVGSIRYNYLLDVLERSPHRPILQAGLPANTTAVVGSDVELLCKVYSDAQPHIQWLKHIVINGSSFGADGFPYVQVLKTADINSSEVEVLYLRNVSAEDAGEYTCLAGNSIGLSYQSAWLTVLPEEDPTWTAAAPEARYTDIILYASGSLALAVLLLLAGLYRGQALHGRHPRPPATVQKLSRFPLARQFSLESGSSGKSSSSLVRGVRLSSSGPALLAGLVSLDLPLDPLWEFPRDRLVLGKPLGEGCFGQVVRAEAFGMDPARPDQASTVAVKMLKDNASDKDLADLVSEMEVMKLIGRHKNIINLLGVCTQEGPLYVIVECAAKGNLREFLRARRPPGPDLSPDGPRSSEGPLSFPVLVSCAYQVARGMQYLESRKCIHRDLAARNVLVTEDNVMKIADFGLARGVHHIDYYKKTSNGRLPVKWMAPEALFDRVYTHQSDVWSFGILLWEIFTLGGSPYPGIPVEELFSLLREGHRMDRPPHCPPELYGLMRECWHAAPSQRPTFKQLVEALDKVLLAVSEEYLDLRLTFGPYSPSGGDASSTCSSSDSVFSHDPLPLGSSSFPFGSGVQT
Sequence of ALK tyrosine kinase receptor (Homo sapiens) (Q9UM73 19-1620 limits assumed): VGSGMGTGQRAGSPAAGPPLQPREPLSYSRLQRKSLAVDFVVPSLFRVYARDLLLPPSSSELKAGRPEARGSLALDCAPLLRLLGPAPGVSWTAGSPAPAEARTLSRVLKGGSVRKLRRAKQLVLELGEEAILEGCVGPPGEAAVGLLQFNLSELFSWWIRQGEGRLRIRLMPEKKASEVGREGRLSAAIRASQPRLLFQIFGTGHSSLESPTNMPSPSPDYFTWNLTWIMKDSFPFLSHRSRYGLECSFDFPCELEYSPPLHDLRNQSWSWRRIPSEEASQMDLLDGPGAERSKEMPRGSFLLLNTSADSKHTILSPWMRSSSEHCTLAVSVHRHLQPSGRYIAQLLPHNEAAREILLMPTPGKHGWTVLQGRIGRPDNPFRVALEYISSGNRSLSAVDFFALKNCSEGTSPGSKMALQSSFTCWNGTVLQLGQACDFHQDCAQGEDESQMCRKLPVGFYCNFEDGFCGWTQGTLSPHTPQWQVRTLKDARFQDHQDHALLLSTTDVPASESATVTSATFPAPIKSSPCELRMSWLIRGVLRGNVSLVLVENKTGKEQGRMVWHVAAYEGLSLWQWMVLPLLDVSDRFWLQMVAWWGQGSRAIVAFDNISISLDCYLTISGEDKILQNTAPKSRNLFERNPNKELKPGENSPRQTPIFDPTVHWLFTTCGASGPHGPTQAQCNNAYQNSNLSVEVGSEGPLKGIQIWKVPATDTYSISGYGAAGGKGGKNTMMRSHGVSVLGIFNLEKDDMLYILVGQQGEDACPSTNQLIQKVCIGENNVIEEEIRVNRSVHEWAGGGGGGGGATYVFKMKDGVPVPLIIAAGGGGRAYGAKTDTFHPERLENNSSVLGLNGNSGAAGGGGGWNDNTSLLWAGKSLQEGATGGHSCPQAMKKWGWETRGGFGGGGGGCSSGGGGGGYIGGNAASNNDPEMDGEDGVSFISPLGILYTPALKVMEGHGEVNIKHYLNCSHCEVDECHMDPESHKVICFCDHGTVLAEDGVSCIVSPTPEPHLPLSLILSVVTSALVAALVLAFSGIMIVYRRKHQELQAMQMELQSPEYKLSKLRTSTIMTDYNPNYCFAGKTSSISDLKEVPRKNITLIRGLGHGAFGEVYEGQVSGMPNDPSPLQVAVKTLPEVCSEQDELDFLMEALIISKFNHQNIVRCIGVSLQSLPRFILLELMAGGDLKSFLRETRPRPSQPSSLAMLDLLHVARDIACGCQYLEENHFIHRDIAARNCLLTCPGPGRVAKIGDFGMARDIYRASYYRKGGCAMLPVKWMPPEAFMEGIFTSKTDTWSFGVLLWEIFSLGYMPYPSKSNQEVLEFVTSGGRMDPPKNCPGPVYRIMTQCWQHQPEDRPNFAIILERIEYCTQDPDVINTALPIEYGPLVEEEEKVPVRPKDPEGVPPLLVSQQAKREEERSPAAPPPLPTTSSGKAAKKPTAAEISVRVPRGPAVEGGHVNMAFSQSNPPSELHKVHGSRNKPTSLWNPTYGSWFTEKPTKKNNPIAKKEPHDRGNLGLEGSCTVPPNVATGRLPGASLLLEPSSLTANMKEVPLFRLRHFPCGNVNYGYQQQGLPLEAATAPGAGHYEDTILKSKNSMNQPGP
Sequence of Casein kinase I isoform delta (Homo sapiens) (P48730 whole entry, looked up, canonical isoform): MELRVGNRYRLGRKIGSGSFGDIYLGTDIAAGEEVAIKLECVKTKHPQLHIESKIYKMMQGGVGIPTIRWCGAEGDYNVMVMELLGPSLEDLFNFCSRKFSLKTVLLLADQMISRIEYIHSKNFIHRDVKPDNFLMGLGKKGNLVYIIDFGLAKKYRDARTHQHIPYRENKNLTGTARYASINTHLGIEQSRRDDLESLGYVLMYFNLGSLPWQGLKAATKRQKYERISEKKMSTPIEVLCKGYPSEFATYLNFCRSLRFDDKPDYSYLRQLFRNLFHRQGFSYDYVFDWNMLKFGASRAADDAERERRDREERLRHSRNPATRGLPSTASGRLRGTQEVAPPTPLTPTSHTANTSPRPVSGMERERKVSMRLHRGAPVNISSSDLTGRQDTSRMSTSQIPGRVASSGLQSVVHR
Sequence of Serine/threonine-protein kinase N2 (Homo sapiens) (Q16513 whole entry, looked up): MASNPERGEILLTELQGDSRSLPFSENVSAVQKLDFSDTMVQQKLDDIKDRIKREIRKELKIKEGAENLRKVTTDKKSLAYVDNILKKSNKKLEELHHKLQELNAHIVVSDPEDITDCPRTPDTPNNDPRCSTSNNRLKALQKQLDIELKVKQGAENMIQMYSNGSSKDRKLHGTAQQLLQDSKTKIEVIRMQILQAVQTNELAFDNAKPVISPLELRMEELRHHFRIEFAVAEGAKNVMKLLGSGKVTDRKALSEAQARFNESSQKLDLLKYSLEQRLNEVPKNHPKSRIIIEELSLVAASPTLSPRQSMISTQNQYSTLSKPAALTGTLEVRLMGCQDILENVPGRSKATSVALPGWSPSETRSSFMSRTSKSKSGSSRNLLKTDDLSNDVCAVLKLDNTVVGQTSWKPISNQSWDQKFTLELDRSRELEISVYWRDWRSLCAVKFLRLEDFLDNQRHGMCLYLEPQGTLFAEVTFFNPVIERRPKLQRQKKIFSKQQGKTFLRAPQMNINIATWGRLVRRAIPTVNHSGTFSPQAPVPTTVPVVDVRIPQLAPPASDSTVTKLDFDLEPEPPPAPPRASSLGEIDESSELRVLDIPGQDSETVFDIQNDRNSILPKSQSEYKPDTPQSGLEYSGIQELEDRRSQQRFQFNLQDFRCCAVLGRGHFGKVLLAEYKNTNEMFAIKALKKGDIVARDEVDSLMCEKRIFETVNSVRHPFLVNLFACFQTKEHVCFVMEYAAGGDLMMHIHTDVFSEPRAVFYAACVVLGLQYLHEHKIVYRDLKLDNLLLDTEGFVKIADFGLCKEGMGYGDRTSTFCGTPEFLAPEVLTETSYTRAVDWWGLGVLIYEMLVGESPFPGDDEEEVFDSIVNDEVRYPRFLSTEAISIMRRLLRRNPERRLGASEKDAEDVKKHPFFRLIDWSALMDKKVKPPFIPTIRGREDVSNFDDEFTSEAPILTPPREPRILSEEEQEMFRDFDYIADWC
Sequence of Mitogen-activated protein kinase 6 (Q16659 whole entry): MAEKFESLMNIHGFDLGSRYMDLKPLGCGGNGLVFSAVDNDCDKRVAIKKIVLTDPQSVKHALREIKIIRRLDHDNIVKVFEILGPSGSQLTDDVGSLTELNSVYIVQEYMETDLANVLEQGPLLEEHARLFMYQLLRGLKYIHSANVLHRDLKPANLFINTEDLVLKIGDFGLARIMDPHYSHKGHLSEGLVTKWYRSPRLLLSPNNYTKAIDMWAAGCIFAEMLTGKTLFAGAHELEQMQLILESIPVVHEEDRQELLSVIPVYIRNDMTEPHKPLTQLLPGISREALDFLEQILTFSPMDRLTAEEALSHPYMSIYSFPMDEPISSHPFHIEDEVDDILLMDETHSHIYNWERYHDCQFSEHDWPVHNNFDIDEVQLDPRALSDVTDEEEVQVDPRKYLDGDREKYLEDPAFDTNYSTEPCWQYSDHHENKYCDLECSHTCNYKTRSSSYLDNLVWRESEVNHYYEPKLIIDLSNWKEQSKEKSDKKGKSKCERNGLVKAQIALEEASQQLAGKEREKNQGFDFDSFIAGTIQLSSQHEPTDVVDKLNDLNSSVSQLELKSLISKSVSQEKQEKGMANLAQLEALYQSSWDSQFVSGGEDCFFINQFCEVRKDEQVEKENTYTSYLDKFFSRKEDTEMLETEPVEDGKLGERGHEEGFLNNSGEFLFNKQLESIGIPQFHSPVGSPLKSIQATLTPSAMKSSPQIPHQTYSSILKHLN

Row | Structure (SMILES) | inhibition [1] | inhibition [2] | inhibition [3] | inhibition [4] | inhibition [5] | inhibition [6] | inhibition [7] | inhibition [8] | inhibition [9]
1 | CS(=O)(=O)CCCOc1cccc2c1ccn2-c1ccnc(N[C@H]2CC[C@H](C(=O)N3CCC(O)CC3)CC2)n1 | > 85% | > 85% |  |  |  |  |  |  | 
2 | O[C@H]1CC[C@H](Nc2nccc(-n3ccc4ccccc43)n2)CC1 | 99% | 90% | 91% | < 50% | < 50% | < 50% | < 50% | < 50% | < 50%
3 | O[C@H]1CC[C@H](Nc2nccc(-n3nnc4ccccc43)n2)CC1 | 100% | 96% | 100% | 69% | < 50% | < 50% | 66% | < 50% | < 50%
4 | O[C@H]1CC[C@H](Nc2nccc(-n3ncc4ccccc43)n2)CC1 | 100% | 90% | 96% | < 50% | < 50% | < 50% | 78% | < 50% | < 50%
5 | O[C@H]1CC[C@H](Nc2nccc(-c3n[nH]c4ccccc34)n2)CC1 |  |  | 100% | 67% |  | < 50% | 100% | < 50% | < 50%
